HTR1E antagonist = antagonists of human 5-HT1E serotonin receptor; hit rate 0.99% among 65,000; P28566; CHO 5-HT1E Ga15 NFAT-bla reporter, FRET, antagonist; inhibition, % at 6 µM;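 active = inhibition above a set limit, the mean inhibition across every tested compound plus 3 SD, cut at about 29% in these data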;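 note: signal is the 460 over 535 nm emission ratio of beta-lactamase substrate; 0% = agonist plus DMSO wells and 100% = wells without agonist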
S1P1 ag pot = agonists and agonism potentiators of human S1P1 receptor; hit rate 0.57% among 56,000; AID 449; S1P1 CRE-bla cells, forskolin, beta-lactamase FRET, potentiator mode; S1P1 agonist co-added at EC20, 2 nM; 100% = saturating reference agonist, 0% = basal; activation, % at 9.5 µM;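 active = activation above a cutoff set at the mean activation of all tested compounds plus 3 SD, cut at about 54% in these data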;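 note: forskolin at 4 µM as EC80 and the EC20 agonist is SEW2871; 100% = SEW2871 at its EC100 plus forskolin at EC80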
5HT1E ag = 5-HT1E (human) receptor agonism; activation, % at 6 µM; P28566; CHO 5-HT1E Ga15 NFAT-bla reporter, FRET; 0% DMSO wells, 100% control agonist wells; hit rate 0.69% among 65,000;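 active = activation above a set limit, the screen-wide mean activation plus 3 SD, cut at about 8.5% in these data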;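 note: 100% = positive control agonist at 1 µM giving full maximal response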
S1P3 ag = S1P3 (human) receptor agonism; Q99500; S1P3 NFAT-BLA reporter cells, FRET ratio; relative to 1 µM S1P, basal subtracted; activation, % at 4.5 µM; hit rate 0.1% among 60,000; AID 373;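 active = activation above the screen-wide mean plus 3 SD, cut at about 4.5% in these data, passing the limit was not always enough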
Target sequence (Q99500 whole entry, looked up): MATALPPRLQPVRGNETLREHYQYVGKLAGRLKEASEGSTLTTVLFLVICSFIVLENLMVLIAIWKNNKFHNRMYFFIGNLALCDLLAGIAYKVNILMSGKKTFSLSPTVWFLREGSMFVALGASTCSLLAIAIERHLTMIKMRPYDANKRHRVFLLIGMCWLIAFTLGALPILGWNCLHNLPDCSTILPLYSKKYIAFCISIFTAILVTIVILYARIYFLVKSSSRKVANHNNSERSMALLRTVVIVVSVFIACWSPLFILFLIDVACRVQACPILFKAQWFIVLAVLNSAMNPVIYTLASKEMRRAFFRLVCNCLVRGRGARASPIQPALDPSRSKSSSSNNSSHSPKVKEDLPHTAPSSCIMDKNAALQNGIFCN
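Benchmarks: high control 1 µM S1P / System: stable CHO line with human S1P3, Gα16, NFAT-BLA reporter / Dosing: single compound concentration, 4.5 µM final / Timing: 4 h compound at 37 °C, 2 h substrate at RT / Measured by: FRET β-lactamase substrate fluorescence, excitation 405 nm, 460/535 nm emission ratio, background-subtracted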
5HT1a ag = agonists of human 5-HT1a serotonin receptor; P08908; CHO 5-HT1a Ga15 NFAT-bla reporter, FRET ratio; 0% basal, 100% maximal reference agonist; activation, % at 10 µM; hit rate 0.56% among 65,000;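 active = activation above the screen-wide mean activation plus 3 SD, cut at about 19% in these data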;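 note: 0% = DMSO wells and 100% = 5-CT at EC100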
5HT1a antag = 5-HT1a (human) receptor antagonism; CHO 5-HT1a Ga15 NFAT-bla reporter, antagonist mode; hit rate 0.68% among 62,000; AID 612; inhibition, % at 10 µM;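 active = inhibition above the mean of all tested compounds plus 3 SD, cut at about 43% in these data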;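 note: receptor stimulated by 5-CT agonist at 100 nM near EC80; beta-lactamase reporter measured by ratiometric fluorescence of a cleavable substrate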
The depositor's hits bear a star; x = no result shown. Sampled rows, rich in hits. Any-hit rate of the full collection: about 2.9%.

SMILES	HTR1E antagonist	S1P1 ag pot	5HT1E ag	S1P3 ag	5HT1a ag	5HT1a antag
O=C(Nc1ccc(N2CCOCC2)c(Cl)c1)c1c(F)c(F)c(F)c(F)c1F	14	x	-1	-1	-7	0
O=c1c2ccccc2nc(SCc2nc(-c3ccccc3)no2)n1-c1ccc(F)cc1	-2	3	0	-2	20*	13
Cc1nn(-c2ccccn2)c2c1C(c1ccsc1)C1=C(CCCC1=O)N2 (stereo not given)	35*	-50	0	0	2	-6
O=C(O)COc1ccc(-c2nnn(CC(=O)O)n2)cc1	-3	x	1	-1	0	-7
CCOc1cc(C2NC(=O)N(C)C(C)=C2C(=O)OC)cc(Br)c1O (stereo not given)	-7	8	-1	0	-4	4
CN(C)CCCN(CCCNC(=O)/C=N/O)Cc1ccccc1	5	5	26*	-2	-3	x
Cc1cccn2c(=O)c3cc(C(=O)N4c5ccccc5CC4C)n(C)c3nc12 (stereo not given)	5	-33	0	1	-1	1
O=C(Cn1nc(Cl)nc1Cl)c1cc2ccccc2oc1=O	-5	3	0	-2	-1	15
CC1CC(N(C(=O)c2ccco2)c2ccccc2)c2ccccc2N1 (stereo not given)	-6	6	16*	1	-1	10
COCCn1c(C)cc(C(=O)CSc2nnc(-c3cccnc3)n2-c2ccccc2F)c1C	-5	98*	1	0	0	-4
O=C(OCc1c(Cl)nc2sccn12)c1cc2c(s1)CCCC2	-4	0	-2	-1	-1	7
CCn1cc(C(=O)NCCCN2CCC(C)CC2)c2cc(OC)c(OC)cc2c1=O	-4	-9	1	0	-1	-18
CCc1ccc(NC(=O)c2cc(-c3ccco3)on2)cc1	0	56*	0	-1	-3	9
C=C(C)Cn1c(N2CC(C)CC(C)C2)nc2c1c(=O)[nH]c(=O)n2C (stereo not given)	14	-15	2	-1	0	-2
OCC#CCSc1nnc(-c2ccncc2)o1	-3	-6	1	-2	-2	-1
COc1cc2c(cc1NC(=O)CN1C(=O)NC3(CCc4ccccc43)C1=O)oc1ccccc12 (stereo not given)	-14	-8	1	-1	-1	45*
C=CCSc1nc(N)c(C#N)c(-c2ccccc2)c1C#N	41*	-16	-1	-2	-1	7
CC1CCOC2(O1)C(=O)N(CN1CCN(c3ccccc3F)CC1)c1ccccc12 (stereo not given)	-8	-3	14*	0	2	-6
c1ccc(N2CCN(Cc3cn4cccnc4n3)CC2)cc1	7	-2	59*	0	-1	-3
CCCCNC(=O)OCCNC(=O)NC	0	-2	0	0	-1	0
COC(=O)c1cc(Br)c(=O)n(CC(C)C)c1	-5	-1	9.5*	-1	0	0
CCOc1ccc(-c2[nH]ncc2-c2ccc(OC)c(OC)c2)c(O)c1	27	-26	0	-1	0	18
CCC(c1nnnn1Cc1ccc(F)cc1)N1CCN(C2CCCCC2)CC1 (stereo not given)	-2	-31	1	-1	-2	47*
Fc1ccccc1N1CCN(C(c2cccs2)c2nnnn2CCc2ccccc2)CC1 (stereo not given)	20	40	-1	-1	-4	57*
Cc1nc2ccc(C(=O)O)cc2c2c1CC(C)S2 (stereo not given)	-7	x	0	-1	0	-14
SMILES	HTR1E antagonist	S1P1 ag pot	5HT1E ag	S1P3 ag	5HT1a ag	5HT1a antag
C/C(N)=C(/C#N)C(=O)CSc1nnc(SCc2ccc(Cl)cc2)s1	-3	60*	0	0	-2	-10
COc1ccc(S(=O)(=O)N(CC(=O)NCc2ccco2)C2CCCCC2)cc1OC	8	-10	0	-2	-3	11
COc1cccc(-n2c(SCC(=O)NCCC3=CCCCC3)nc3n[nH]c(C)c3c2=N)c1	-8	-33	1	0	0	-13
Clc1ccc(CSc2nnc(-c3ccncc3)o2)c(Cl)c1	7	76*	0	1	0	-11
CCOc1ccc(N(CC(=O)Nc2ccccc2C)S(=O)(=O)c2c(C)noc2C)cc1	46*	1	0	-2	0	30
CCc1ccc(OCC(=O)Nc2ncc3c(n2)CC(C)(C)CC3=O)cc1	-4	0	1	0	0	-5
CCOc1ccccc1N1CCN(Cc2ccc(OC)c(OC)c2)CC1	-3	-1	20*	-1	-2	57*
Cc1sc2ncnc(Oc3ccc(-n4ccnc4)cc3)c2c1C	4	5	0	-1	298*	6
CCOc1ccc(-c2[nH]ncc2Oc2ccccc2OC)c(O)c1	-3	-4	1	0	-4	-3
CCOc1ccc(C(=O)Nc2c(C(N)=O)oc3ccccc23)cc1	12	54*	0	0	-5	-4
CC(C)C(c1nnnn1Cc1cccs1)N1CCN(C2CCCC2)CC1 (stereo not given)	-2	2	1	0	31*	17
O=C(CCn1nnc2ccccc21)Nc1nnc(COc2ccc(F)cc2)s1	15	14	0	-1	4	24
C/C=C(\C)CN1CCN(c2ccccc2F)CC1	-6	x	8	0	2	0
CCOc1ccccc1NC(=O)CN(c1cc(C)cc(C)c1)S(=O)(=O)c1c(C)noc1C	-10	14	0	-1	1	3
O=C(Oc1ccccc1)c1ccc(-n2cnnn2)cc1	-3	-24	0	-1	-3	2
CC(/C=N/n1cnnc1)=C\c1ccco1	-7	4	1	-1	-3	-14
CCOc1ccc(-c2nc(-c3ccncc3)no2)cc1OCC	-5	111*	0	54*	0	4
c1ccc(C(Cc2nc(-c3cccnc3)no2)c2ccccc2)cc1	19	85*	-1	20*	0	15
COC(=O)c1ccccc1NC(=O)c1noc2c1CC(C(C)(C)C)CC2 (stereo not given)	-7	-1	0	0	-2	-9
O=C(NCc1cccnc1)c1ccc(Cl)c(Cl)c1	-7	-13	0	0	1	-7

Assay outcomes from PubChem.
